According to ChEMBL document CHEMBL1250448, “Inhibitor hijacking of Akt activation” (Nat Chem Biol, 2009):

What was measured:
[1] = target: SRSF protein kinase 2 (Homo sapiens) (UniProt P78362); experiment: Inhibition of SRPK2 at 1 uM in presence of 10 uM ATP by Select Screen kinase assay relative to untreated control
Outline: (§1)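 Commercial SelectScreen profiling panel of 220 purified kinases. Each kinase was tested at a single inhibitor concentration of 1 μM, and activity was expressed as percent inhibition.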

[2] = target: Angiopoietin-1 receptor (Homo sapiens) (UniProt Q02763); experiment: Inhibition of TEK at 1 uM in presence of 10 uM ATP by Select Screen kinase assay relative to untreated control; outline: as §1
[3] = target: Protein kinase C beta type (Homo sapiens) (UniProt P05771); experiment: Inhibition of PRKCB2 at 1 uM in presence of 10 uM ATP by Select Screen kinase assay relative to untreated control; outline: as §1
[4] = target: Aurora kinase C (Homo sapiens) (UniProt Q9UQB9); experiment: Inhibition of AURKC at 1 uM in presence of 10 uM ATP by Select Screen kinase assay relative to untreated control
[5] = target: Proto-oncogene tyrosine-protein kinase Src (Homo sapiens) (UniProt P12931); experiment: Inhibition of SRC N1 at 1 uM in presence of 10 uM ATP by Select Screen kinase assay relative to untreated control; outline: as §1
[6] = target: High affinity nerve growth factor receptor (Homo sapiens) (UniProt P04629); experiment: Inhibition of NTRK1 at 1 uM in presence of 100 uM ATP by Select Screen kinase assay relative to untreated control; outline: as §1
[7] = target: Ephrin type-A receptor 4 (Homo sapiens) (UniProt P54764); experiment: Inhibition of EPHA4 at 1 uM in presence of 100 uM ATP by Select Screen kinase assay relative to untreated control
Outline: (§2)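 Single-point screen at 1 μM against a panel of 220 purified kinases, run by Invitrogen staff as a SelectScreen profiling service. Read-out is percent inhibition of kinase activity.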

[8] = target: Casein kinase I isoform gamma-3 (Homo sapiens) (UniProt Q9Y6M4); experiment: Inhibition of CSNK1G3 at 1 uM in presence of 10 uM ATP by Select Screen kinase assay relative to untreated control; outline: as §2
[9] = target: T1, Ephrin type-A receptor 8 (Homo sapiens) (UniProt P29322); experiment: Inhibition of EPHA8 at 1 uM in presence of 10 uM ATP by Select Screen kinase assay relative to untreated control; outline: as §2
T1 sequence (whole entry): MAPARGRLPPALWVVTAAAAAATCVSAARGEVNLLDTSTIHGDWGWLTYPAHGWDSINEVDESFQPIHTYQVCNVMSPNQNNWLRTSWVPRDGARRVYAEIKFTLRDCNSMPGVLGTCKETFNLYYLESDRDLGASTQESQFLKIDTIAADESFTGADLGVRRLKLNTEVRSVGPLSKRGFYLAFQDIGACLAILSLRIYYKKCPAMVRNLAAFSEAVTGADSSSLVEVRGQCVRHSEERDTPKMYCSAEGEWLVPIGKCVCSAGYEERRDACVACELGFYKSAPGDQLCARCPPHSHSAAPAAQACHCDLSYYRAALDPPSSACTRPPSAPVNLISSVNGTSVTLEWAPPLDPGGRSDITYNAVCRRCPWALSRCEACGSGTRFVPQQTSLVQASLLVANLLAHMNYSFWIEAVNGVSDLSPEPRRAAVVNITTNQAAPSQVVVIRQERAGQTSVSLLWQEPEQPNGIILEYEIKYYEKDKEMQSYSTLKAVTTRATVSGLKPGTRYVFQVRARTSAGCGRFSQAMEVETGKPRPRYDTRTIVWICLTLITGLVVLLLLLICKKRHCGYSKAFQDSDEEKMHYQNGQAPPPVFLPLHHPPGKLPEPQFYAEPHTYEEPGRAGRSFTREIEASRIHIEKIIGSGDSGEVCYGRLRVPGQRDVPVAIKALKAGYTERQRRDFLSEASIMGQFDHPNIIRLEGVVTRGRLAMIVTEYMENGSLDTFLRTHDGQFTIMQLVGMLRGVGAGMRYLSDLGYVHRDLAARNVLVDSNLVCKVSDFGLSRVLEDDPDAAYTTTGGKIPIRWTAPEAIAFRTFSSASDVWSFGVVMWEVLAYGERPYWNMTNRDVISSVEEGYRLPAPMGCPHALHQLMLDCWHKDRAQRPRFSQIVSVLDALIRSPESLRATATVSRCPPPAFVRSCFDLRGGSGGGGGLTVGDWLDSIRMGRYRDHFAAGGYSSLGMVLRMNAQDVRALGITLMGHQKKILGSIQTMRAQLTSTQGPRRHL

[10] = target: Serine/threonine-protein kinase 24 (Homo sapiens) (UniProt Q9Y6E0); experiment: Inhibition of STK24 at 1 uM in presence of 100 uM ATP by Select Screen kinase assay relative to untreated control; outline: as §1
[11] = target: BDNF/NT-3 growth factors receptor (Homo sapiens) (UniProt Q16620); experiment: Inhibition of NTRK2 at 1 uM in presence of 10 uM ATP by Select Screen kinase assay relative to untreated control; outline: as §1
[12] = target: Tyrosine-protein kinase Fer (Homo sapiens) (UniProt P16591); experiment: Inhibition of FER at 1 uM in presence of 10 uM ATP by Select Screen kinase assay relative to untreated control; outline: as §2
Sequence of Tyrosine-protein kinase Fer (Homo sapiens) (P16591 whole entry, looked up): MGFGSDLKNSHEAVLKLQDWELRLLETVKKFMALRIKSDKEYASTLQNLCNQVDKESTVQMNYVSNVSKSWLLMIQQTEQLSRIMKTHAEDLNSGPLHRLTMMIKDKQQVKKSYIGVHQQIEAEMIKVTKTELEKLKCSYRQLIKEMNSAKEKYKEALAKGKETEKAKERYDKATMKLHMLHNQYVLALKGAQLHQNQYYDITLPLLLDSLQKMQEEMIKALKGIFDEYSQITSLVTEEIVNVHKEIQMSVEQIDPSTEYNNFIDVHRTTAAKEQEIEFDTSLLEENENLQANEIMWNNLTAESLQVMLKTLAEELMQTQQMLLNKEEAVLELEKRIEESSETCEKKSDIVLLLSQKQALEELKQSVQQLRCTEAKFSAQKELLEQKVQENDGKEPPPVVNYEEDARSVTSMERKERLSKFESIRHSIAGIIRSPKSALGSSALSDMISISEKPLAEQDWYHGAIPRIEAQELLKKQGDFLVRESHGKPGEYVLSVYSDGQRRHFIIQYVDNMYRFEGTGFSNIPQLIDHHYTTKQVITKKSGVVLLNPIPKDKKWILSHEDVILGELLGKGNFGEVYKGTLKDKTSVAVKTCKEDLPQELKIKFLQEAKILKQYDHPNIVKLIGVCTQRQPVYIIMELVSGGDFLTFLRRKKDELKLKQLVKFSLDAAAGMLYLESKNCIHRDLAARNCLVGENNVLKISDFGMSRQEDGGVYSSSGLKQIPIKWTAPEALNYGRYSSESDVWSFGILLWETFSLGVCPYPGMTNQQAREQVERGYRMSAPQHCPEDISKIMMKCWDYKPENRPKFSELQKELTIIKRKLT

Sequence of BDNF/NT-3 growth factors receptor (Homo sapiens) (Q16620 32-822 limits assumed): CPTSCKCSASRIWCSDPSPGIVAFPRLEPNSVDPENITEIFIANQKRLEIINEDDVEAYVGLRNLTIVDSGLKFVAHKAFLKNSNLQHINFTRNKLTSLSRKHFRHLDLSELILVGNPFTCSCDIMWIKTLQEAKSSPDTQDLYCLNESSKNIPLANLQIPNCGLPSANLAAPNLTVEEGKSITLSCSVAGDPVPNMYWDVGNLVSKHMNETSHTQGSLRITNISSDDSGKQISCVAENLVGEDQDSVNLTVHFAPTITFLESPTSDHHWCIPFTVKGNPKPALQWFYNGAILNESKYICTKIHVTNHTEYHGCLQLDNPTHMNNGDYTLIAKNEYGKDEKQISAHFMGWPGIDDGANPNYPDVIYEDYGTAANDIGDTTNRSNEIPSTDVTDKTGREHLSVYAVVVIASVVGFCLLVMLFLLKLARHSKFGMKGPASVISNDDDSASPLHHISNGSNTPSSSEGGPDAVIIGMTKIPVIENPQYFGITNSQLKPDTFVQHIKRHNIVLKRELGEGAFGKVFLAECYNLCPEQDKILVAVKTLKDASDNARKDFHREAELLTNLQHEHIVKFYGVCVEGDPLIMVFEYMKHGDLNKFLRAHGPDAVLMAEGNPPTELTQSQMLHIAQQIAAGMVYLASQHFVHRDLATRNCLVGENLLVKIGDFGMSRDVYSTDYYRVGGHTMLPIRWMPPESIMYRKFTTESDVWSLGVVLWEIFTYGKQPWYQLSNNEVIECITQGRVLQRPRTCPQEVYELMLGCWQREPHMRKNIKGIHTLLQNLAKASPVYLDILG
Sequence of Casein kinase I isoform gamma-3 (Homo sapiens) (Q9Y6M4 whole entry, looked up, canonical isoform): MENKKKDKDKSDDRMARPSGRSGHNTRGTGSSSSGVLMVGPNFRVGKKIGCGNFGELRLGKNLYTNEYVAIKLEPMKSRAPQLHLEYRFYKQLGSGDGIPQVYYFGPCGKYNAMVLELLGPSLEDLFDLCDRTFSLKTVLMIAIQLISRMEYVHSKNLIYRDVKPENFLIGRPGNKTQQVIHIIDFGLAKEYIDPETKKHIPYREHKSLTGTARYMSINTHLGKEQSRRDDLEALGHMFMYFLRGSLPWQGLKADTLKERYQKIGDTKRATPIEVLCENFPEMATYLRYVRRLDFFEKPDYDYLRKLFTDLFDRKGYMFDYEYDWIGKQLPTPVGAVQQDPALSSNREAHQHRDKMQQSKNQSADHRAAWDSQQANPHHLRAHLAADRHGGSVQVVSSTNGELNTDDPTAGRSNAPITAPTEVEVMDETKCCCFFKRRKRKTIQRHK
Sequence of SRSF protein kinase 2 (Homo sapiens) (P78362 whole entry, looked up): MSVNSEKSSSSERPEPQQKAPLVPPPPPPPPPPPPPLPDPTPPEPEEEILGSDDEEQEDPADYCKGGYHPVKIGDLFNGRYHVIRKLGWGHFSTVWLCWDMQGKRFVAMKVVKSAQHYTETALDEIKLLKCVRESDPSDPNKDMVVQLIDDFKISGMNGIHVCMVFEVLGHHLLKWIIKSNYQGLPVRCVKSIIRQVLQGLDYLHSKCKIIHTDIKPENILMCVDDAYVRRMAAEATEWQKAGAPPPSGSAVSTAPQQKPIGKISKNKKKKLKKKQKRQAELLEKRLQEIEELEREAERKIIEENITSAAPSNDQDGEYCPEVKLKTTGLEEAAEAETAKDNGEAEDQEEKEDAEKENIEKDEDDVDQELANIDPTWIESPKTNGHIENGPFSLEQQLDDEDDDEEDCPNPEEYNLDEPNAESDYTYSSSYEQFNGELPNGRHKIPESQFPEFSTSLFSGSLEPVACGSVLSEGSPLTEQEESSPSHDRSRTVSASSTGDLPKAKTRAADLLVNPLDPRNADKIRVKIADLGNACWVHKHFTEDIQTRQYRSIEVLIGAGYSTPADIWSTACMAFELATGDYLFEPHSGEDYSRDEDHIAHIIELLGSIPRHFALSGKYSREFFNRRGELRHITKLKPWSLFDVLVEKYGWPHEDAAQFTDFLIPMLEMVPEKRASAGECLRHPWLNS
Sequence of Proto-oncogene tyrosine-protein kinase Src (Homo sapiens) (P12931 2-536 limits assumed): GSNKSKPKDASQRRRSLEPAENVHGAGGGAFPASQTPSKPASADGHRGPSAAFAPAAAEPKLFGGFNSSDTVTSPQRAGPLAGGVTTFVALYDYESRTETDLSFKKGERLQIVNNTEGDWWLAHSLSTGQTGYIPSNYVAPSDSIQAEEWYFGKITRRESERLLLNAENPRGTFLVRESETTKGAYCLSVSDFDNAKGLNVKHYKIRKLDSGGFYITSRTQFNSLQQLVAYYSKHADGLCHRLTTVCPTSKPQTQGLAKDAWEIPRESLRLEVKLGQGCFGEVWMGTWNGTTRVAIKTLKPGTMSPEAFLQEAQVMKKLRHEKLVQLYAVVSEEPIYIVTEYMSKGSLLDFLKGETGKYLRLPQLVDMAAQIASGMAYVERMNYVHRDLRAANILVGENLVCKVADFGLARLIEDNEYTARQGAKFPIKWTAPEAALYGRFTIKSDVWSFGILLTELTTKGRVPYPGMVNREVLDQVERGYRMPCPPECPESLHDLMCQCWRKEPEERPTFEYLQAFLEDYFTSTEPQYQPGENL
Sequence of Angiopoietin-1 receptor (Homo sapiens) (Q02763 whole entry): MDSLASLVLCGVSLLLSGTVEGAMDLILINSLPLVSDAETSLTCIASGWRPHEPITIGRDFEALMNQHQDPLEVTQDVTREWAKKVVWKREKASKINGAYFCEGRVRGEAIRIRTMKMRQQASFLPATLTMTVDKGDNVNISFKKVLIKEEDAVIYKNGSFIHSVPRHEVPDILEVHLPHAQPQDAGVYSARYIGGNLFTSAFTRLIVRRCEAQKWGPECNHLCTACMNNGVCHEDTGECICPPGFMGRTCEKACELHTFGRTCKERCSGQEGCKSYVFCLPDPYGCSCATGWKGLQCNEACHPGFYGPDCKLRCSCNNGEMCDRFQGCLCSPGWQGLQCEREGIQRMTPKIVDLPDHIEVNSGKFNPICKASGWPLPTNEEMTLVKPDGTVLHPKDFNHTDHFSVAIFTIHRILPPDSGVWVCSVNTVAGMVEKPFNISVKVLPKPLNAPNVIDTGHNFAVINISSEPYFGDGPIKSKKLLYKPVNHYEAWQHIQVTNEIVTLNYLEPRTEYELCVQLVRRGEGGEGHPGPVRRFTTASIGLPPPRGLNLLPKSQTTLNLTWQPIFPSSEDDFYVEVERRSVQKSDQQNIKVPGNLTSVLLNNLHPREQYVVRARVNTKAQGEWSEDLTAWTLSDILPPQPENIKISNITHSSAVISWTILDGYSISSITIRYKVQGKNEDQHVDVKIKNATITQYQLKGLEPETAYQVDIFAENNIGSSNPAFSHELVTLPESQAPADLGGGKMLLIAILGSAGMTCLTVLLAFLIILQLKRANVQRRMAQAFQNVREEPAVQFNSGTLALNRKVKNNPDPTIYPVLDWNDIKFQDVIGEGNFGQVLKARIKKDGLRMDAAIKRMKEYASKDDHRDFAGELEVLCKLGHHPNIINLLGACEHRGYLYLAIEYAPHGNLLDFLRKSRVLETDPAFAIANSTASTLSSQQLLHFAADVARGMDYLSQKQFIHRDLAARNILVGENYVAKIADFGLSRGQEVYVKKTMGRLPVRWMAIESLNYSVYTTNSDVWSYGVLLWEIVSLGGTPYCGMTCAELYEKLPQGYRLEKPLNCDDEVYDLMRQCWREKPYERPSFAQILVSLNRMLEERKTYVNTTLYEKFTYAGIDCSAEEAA
Sequence of Protein kinase C beta type (Homo sapiens) (P05771 2-671 limits assumed): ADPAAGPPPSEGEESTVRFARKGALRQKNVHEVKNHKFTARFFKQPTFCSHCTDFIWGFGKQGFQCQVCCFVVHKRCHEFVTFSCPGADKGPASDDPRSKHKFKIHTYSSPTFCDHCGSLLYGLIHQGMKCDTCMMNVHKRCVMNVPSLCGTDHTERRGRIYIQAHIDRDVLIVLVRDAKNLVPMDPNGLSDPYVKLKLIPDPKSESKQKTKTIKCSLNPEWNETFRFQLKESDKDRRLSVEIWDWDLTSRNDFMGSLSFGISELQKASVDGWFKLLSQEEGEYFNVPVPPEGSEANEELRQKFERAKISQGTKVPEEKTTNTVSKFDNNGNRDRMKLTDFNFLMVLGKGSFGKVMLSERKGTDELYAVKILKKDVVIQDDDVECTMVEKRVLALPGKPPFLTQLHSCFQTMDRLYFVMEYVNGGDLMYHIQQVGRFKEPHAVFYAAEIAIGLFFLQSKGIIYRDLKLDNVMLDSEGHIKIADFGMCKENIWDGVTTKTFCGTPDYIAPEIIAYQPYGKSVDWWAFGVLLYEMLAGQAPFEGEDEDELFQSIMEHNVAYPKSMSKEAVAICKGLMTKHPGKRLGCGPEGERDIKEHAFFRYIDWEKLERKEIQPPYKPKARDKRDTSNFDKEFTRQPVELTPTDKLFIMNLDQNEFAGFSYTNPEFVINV

inhibition [1] | inhibition [2] | inhibition [3] | inhibition [4] | inhibition [5] | inhibition [6] | inhibition [7] | inhibition [8] | inhibition [9] | inhibition [10] | inhibition [11] | inhibition [12] | Compound
5% | 11% | 35% | 96% | 30% | 84% | 11% | 14% | 16% | 2% | 74% | 38% | O=C(NCCCNc1nc(Nc2cccc(NC(=O)N3CCCC3)c2)ncc1I)c1cccs1
4% | 12% | 32% | 16% | 15% | 34% | 9% | 8% | 16% | 27% | 11% | 28% | COc1ccccc1N1CCN(c2ncnc3[nH]nc(Br)c23)CC1

Compound | inhibition [1] | inhibition [2] | inhibition [3] | inhibition [4] | inhibition [5] | inhibition [6] | inhibition [7] | inhibition [8] | inhibition [9] | inhibition [10] | inhibition [11] | inhibition [12]
Cc1n[nH]c2ccc(-c3cncc(OC[C@@H](N)Cc4c[nH]c5ccccc45)c3)cc12 | 39% | -1% | 68% | 17% | 5% | 42% | -4% | 57% | 3% | 76% | 12% | 14%
